Data from PMC8028158 (ACS Omega, 2021).
Entries after “also recorded” stand apart in the source; their conditions may differ.

How the values were obtained:
[1] = target: T1, mouse TRPC6 (Mus musculus, UniProt Q61143); test: Fluorescence Ca2+ assay, inhibition of HDM-activated TRPC6 in HEK293 cells; format: cell-based; settings: HEK293 cells with stable expression of mouse TRPC6
T1 sequence (Q61143 1-930): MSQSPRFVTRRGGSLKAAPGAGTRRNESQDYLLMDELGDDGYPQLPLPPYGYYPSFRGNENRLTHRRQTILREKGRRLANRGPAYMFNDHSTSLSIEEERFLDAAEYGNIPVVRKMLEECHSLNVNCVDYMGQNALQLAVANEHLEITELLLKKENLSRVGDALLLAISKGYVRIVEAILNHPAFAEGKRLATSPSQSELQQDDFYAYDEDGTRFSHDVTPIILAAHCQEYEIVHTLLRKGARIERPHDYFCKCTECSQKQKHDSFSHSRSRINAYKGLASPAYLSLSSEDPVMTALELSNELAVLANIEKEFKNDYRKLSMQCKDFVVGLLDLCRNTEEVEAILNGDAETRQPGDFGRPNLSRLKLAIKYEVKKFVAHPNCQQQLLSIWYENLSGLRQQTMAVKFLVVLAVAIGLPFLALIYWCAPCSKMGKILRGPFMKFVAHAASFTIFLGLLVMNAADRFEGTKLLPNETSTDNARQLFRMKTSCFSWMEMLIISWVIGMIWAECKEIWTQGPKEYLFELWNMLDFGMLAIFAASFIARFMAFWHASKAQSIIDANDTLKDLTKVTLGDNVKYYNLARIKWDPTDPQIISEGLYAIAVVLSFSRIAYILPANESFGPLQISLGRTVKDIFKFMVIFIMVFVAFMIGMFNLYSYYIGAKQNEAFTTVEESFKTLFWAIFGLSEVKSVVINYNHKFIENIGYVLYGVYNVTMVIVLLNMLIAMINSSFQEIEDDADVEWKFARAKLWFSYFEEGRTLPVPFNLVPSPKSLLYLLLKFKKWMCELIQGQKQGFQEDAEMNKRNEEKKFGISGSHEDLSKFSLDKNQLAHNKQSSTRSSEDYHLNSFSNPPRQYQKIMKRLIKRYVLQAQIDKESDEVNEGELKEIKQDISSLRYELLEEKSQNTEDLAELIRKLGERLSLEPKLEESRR
Method in brief: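 HEK293 cells co-expressing mouse TRPC6 and the Gq/11-PLC-coupled M5 muscarinic receptor were loaded with Fluo-4. Cells were preincubated with test compound at various concentrations for 5 min, then HDM (10 μM) was added, and fluorescence was read in a microplate reader. Traces were expressed as ΔF over F0. IC50 came from a Hill fit of one experiment (N = 3).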

[2] = tested on: MKN-45 cells; test: MTT cell viability assay, MKN-45; format: cell-based, human; settings: read-out: IC50 cell proliferation, MKN-45; 72 h, MTT
Method in brief: (§1)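 Cells were seeded at 2000 per well, incubated overnight and exposed to test compound for 72 h. MTT was added for 4 h, formazan was dissolved in DMSO and absorbance was read at 570 nm. Viability was normalized to untreated wells, giving mean ± SEM of three trials. IC50 was calculated from relative survival.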

[3] = tested on: AGS cells; test: MTT cell viability assay, AGS; format: cell-based, human; settings: read-out: IC50 cell proliferation, AGS; 72 h, MTT
Method in brief: as §1

[4] = target: T2, TRPC6 (Mus musculus, UniProt Q61143); settings: read-out: IC50 TRPC6; nonselective TRPC6 antagonist; cited from earlier work
T2 sequence (Q61143 1-930): T1 sequence (Q61143 1-930)

COc1cccc2sc(N(CCN(C)C)C(=O)c3ccc4ccccc4c3)nc12 [Compound 1r, N-(2-(dimethylamino)ethyl)-N-(4-methoxybenzo[d]thiazol-2-yl)-2-naphthamide]
TRPC6 antagonistic potency (in words) [1]: No in vitro potency; also recorded: no antagonistic potency

COc1ccc(CCCOC(Cn2ccnc2)c2ccc(OC)cc2)cc1 (stereo not shown) [SKF-96365, 1H-Imidazole, 1-[2-(4-methoxyphenyl)-2-[3-(4-methoxyphenyl)propoxy]ethyl], reference compound]
IC50 [2]: 15.3 µM
IC50 [3]: 37 µM
IC50 [4]: 4.9 µM
